# Only some compounds are listed: those with a hit (about 1.6% of all), similar ones and a draw of the others.
# PPC-1+TRAIL kill: compounds killing PPC-1 cancer cells with TRAIL present, primary screen, TRAIL potentiator project, ATPLite luminescence, uHTS | PPC-1 cells + TRAIL, ATPLite viability luminescence | 220,000 tested, 0.41% active | cell killing (% activity), % at 4 µM or 5 µM | AID 1443, 2008;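 active means cell killing above 50% in the first pass at 4 µM, then a duplicate retest at 5 µM averaging 50% or more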;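 further: plate controls were cells with TRAIL plus DMSO for no effect and medium-only wells lacking cells for full effect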
# FLuc act counter: FLuc activators, initial screening, artefact control for FLuc-dependent activation tests, biochemical, ATPlite luminescence; ATPlite luciferase biochemical, 10 min; 0 = ATP-free wells, 1 = DMSO control; Luciferin 4-monooxygenase (Photinus pyralis), P08659; activation factor at 10 µM; AID 1027, 2008; 200,000 tested, under 10 active;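 active means luciferase activation factor, scaled between plate controls, of at least 2 with compound at 10 µM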
# Target sequence (P08659 whole entry, looked up): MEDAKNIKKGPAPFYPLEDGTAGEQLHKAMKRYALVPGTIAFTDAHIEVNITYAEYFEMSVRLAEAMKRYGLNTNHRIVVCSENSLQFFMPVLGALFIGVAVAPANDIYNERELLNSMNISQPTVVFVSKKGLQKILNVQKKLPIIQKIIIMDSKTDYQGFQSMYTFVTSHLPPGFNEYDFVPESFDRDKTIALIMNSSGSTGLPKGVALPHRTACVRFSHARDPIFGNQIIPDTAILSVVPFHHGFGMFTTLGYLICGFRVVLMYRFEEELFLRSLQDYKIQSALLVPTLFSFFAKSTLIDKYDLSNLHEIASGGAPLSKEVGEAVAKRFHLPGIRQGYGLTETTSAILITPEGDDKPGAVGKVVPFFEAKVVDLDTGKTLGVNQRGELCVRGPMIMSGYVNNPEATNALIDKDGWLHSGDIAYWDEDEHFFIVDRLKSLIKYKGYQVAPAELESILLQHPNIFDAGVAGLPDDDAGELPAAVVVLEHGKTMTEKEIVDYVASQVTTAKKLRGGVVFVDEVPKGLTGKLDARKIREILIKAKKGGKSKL
#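 assay system = Luciferase/luciferin detection reagent, cell-free biochemical luciferase assay | also added = ATP substrate | times = 10 min post-reagent at room temperature | measured by = luminescence from luciferase reaction | measure = luciferase activation, seen as luminescence increase over controls | benchmarks = low control with PBS replacing ATP, high control enzyme plus ATP without compound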
# FLuc inhib CS: firefly luciferase enzyme inhibitors, primary screen, artefact control for luciferase-based inhibitor screens, biochemical, luminescence, ATPLite; inhibition, % at 10 µM; Luciferin 4-monooxygenase (Photinus pyralis), P08659; AID 1006, 2008; 200,000 tested, 1.5% active; 10 min;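 active means inhibition above about 50% when tested at 10 µM, limit read from the data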
# C8 TRAIL sens: viability loss with TRAIL in NB7+C8 cells, primary screen, TRAIL sensitizer project, cell-based, ATPlite luminescence. inhibition (viability loss, TRAIL sensitization), % at 10 µM. 360,000 tested, 1% active. AID 624354, 2012;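 active means compounds causing at least 50% loss of cell viability in the single-dose screen, relative to plate controls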
# PPC1 cytotox: cytotoxicity in PPC-1 cells, confirmation, cytotoxicity control for TRAIL apoptosis potentiator project, cell-based, ATP content luminescence. PPC-1 viability, ATPlite luminescence, overnight. cytotoxicity, % at 5 µM. 1,200 tested, 50% active. shares compounds with PPC-1+TRAIL kill;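 active means reconfirmed compounds whose average cytotoxicity reaches 50% or more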;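 further: 0% = DMSO-treated cells and 100% = wells holding medium but no cells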
# Starred values were filed as active, the others as inactive; · = not tested or not shown.
SMILES,PPC-1+TRAIL kill,FLuc act counter,FLuc inhib CS,C8 TRAIL sens,PPC1 cytotox
CN(C(=O)c1cccc(NC(=O)Cc2ccc(NC(=O)C3CCCN(S(=O)(=O)c4cccc([N+](=O)[O-])c4)C3)cc2)c1)C1CCCCC1 (centres undefined),·,·,·,0,·
Cc1ccc(C(=O)/C=C/c2ccc(Br)cc2)o1,4,0.7,35,20,·
C(=N\Nc1nc2ccccc2s1)/c1ccccn1,69*,·,·,·,73*
O=C(NC1CCCCC1)C(c1cccnc1)N(C(=O)CCl)c1ccccc1Cl (centres undefined),0,1.1,-10,15,·
CC(=O)c1ccc(N=Nc2ccc(N)cc2)cc1,54*,·,·,83*,55*
C/C(=N\Nc1cccc2cccnc12)c1ccc[nH]1,50,0.1,86*,41,49
COc1ccccc1-c1nnc(Sc2nc([N+](=O)[O-])nn2C)o1,-21,1,-4,-22,·
COc1ccc(NS(=O)(=O)c2ccc3oc(=O)c4[nH]c(=O)c(=O)n(C)c4c3c2)cc1,·,·,·,16,·
CCn1cc(C(=O)NC2CCCCCC2)c(=O)c2ccc(C)nc21,·,·,·,-9,·
CCc1ccccc1N(CC(=O)O)S(C)(=O)=O,-14,1,-1,29,-15
CCN(c1ccccc1)S(=O)(=O)c1ccc(N2CCN(c3ccc(O)cc3)CC2)nc1,·,·,·,-1,·
COc1cc(/C=C(/C#N)c2nc3ccccc3[nH]2)ccc1OCC(=O)Nc1ccccc1C,19,1,-2,87*,-2
COc1cc(NC(=O)COc2cc3oc(=O)cc(C)c3cc2Cl)cc(OC)c1OC,·,·,·,6,·
Cc1cc(NC(=O)CSC2=Nc3ccccc3C3=NC(Cc4ccccc4)C(=O)N23)n[nH]1 (centres undefined),-6,1,-3,-5,-2
CCOc1ccccc1N1CCN(CC(=O)NC(C)c2ccccc2)CC1 (centres undefined),·,·,·,26,·
Cn1c(=O)[nH]c(=O)c2c1nc(N)n2Cc1ccccc1,·,·,·,-9,·
C#Cc1cccc(C(=O)N2CCCC(C(=O)c3ccc(OC)cc3C)C2)c1 (centres undefined),·,·,·,13,·
Clc1ccc2nc(-c3ccc4c(c3)OCO4)cn2c1,80*,0.1,93*,79*,74*
COc1ccccc1-n1c(C)cc(/C=C2/C(=N)N3C(=NC2=O)SN=C3S(C)(=O)=O)c1C,47,0.1,87*,58*,55*
Cc1ccc(/C=C/C(=O)c2ccccc2O)cc1,1,·,·,2,·
CN1C(=O)[C@H]2[C@@H](c3ccccc3)N[C@]3(CCCN(Cc4ccc(F)cc4)C3=O)[C@H]2C1=O,·,·,·,-3,·
O=C(Nc1cccc([N+](=O)[O-])c1)c1ccncc1,23,1,-5,-3,·
Cc1ccc(NC(=S)Nc2cccc3cnccc23)cc1C,3,1,0,30,-9
COc1ccc(CCN2CC(C(=O)NCCc3ccccc3C)CCC2=O)cc1 (centres undefined),·,·,·,-1,·
COc1ccc(-c2nsc3c(N4CCCCC4)ncnc23)cc1,79*,0.1,89*,85*,78*
SMILES,PPC-1+TRAIL kill,FLuc act counter,FLuc inhib CS,C8 TRAIL sens,PPC1 cytotox
Cc1ccc(-c2nnc(Nc3ccccc3)o2)cc1,84*,0.1,88*,81*,85*
O=C(Nc1ccc(NC(=O)c2cccs2)cc1)c1cccs1,·,·,·,12,·
Cc1ccc(C(=O)NN=Cc2ccc3c(c2)OCO3)cc1,·,·,·,33,·
Nc1nc(N)c2cc([N+](=O)[O-])ccc2n1,·,·,·,-16,·
Cc1cc(N)n(-c2ccc(Oc3ccccc3)c(S(=O)(=O)O)c2)n1,-21,1,-1,8,·
Cn1cc(Cl)c(C(=O)N/N=C/c2ccc(OS(=O)(=O)c3ccccc3)cc2)n1,-10,1,2,-8,·
C1=C(c2ccccc2)Nc2ccccc2N=C1c1ccccc1,-8,1.1,-5,8,·
COc1cc(-c2noc(C)c2C(=O)NCCCN2CCOCC2)cc(OC)c1OC,·,·,·,-10,·
Cc1cccc(C)c1NC(=O)CNC(=O)c1cn(-c2ccccc2)nc1-c1ccccc1,·,·,·,8,·
Cc1c2cnn(CC(=O)N3CCOCC3)c(=O)c2c(C)n1Cc1ccccc1F,·,·,·,-6,·
COCc1cc(C)nc(OCC(=O)N/N=C/c2ccc(-c3cc([N+](=O)[O-])ccc3Cl)o2)c1C#N,·,1.1,-6,6,·
C=CCONC(=O)c1cc(OCC(F)(F)F)ccc1OCC(F)(F)F,15,1.1,-8,13,·
COc1ccccc1C(=O)O/N=C1/CCCc2c1ccc(OC)c2[N+](=O)[O-],9,1.1,-6,-1,·

# Bioassay records (PubChem BioAssay)
